Test results taken from ChEMBL document CHEMBL1147958, “Evaluation of the anti-inflammatory and anti-nociceptive activities of novel synthesized melatonin analogues” (2007).

Legend:
Rattus norvegicus [1] = assay: Inhibition of carrageenan-induced paw oedema in Sprague-Dawley rat at 6.88 mg/kg, sc after 1 hr; type: functional; conditions: read-out: Inhibition, route subcutaneous
Method in brief: (§1)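 Rats (n = 6/group) got the test agent s.c. (0.5 mL) as a 30 min pretreatment. Oedema was induced by sub-plantar 1% lambda-carrageenan in saline into the right hind paw, with saline in the contralateral paw. Paw volume was measured by plethysmometer before injection and at 1, 2, 3 and 4 h, and expressed as % change from pre-drug values.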

Rattus norvegicus [2] = assay: Inhibition of carrageenan-induced paw oedema in Sprague-Dawley rat at 6.88 mg/kg, sc after 2 hrs; type: functional; conditions: read-out: Inhibition, route subcutaneous; method in brief: as §1
Rattus norvegicus [3] = assay: Inhibition of carrageenan-induced paw oedema in Sprague-Dawley rat at 6.88 mg/kg, sc after 3 hrs; type: functional; conditions: read-out: Inhibition, route subcutaneous; method in brief: as §1
Rattus norvegicus [4] = assay: Inhibition of carrageenan-induced paw oedema in Sprague-Dawley rat at 6.88 mg/kg, sc after 4 hrs; type: functional; conditions: read-out: Inhibition, route subcutaneous; method in brief: as §1
Rattus norvegicus [5] = assay: Antinociceptive activity in Sprague-Dawley rat at 6.88 mg/kg, sc assessed as increase in latency time after 1 hr by hot plate method; type: functional; conditions: route subcutaneous
Method in brief: (§2)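 Rats (n = 6/group) were dosed s.c. 30 min before testing on a hot-plate held at 52 °C, 30 s cut-off. Reaction latency was read at 1 and 2 h and expressed as % increase over each group's pre-drug basal latency, with indomethacin as the reference control. Groups were compared by ANOVA and Duncan's test.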

Rattus norvegicus [6] = assay: Antinociceptive activity in Sprague-Dawley rat at 6.88 mg/kg, sc assessed as increase in latency time after 2 hrs by hot plate method; type: functional; conditions: route subcutaneous; method in brief: as §2
Rattus norvegicus [7] = assay: Antinociceptive activity in Sprague-Dawley rat assessed as inhibition of number of indomethacin-induced gastric lesions at 6.88 mg/kg, sc; type: functional; conditions: Stomach, route subcutaneous
Method in brief: (§3)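 Sprague-Dawley rats (120–130 g, food and water ad libitum) got indomethacin 20 mg/kg s.c. to induce gastric mucosal damage, with the test agent given s.c. at the time of indomethacin injection. Rats were killed 24 h later. Stomachs were opened along the greater curvature, rinsed with saline, and lesions counted and severity-scored on a previously described scale. Results are % decrease versus the indomethacin control.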

Rattus norvegicus [8] = assay: […] in Sprague-Dawley rat assessed as inhibition of indomethacin-induced gastric lesions severity at 6.88 mg/kg, sc; type: functional; conditions: Stomach, route subcutaneous; method in brief: as §3
Mus musculus [9] = assay: Antinociceptive activity in Swiss Albino mouse assessed as inhibition of acetic acid-induced writhes per 30 min at 6.88 mg/kg, sc; conditions: 0.5 h, read-out: Inhibition
Rattus norvegicus [10] = assay: Inhibition of carrageenan-induced paw oedema in Sprague-Dawley rat at 5.40 mg/kg, sc after 1 hr; type: functional; conditions: read-out: Inhibition, route subcutaneous; method in brief: as §1
Rattus norvegicus [11] = assay: Inhibition of carrageenan-induced paw oedema in Sprague-Dawley rat at 5.40 mg/kg, sc after 2 hrs; type: functional; conditions: read-out: Inhibition, route subcutaneous; method in brief: as §1
Rattus norvegicus [12] = assay: Inhibition of carrageenan-induced paw oedema in Sprague-Dawley rat at 5.40 mg/kg, sc after 3 hrs; type: functional; conditions: read-out: Inhibition, route subcutaneous; method in brief: as §1
Rattus norvegicus [13] = assay: Inhibition of carrageenan-induced paw oedema in Sprague-Dawley rat at 5.40 mg/kg, sc after 4 hrs; type: functional; conditions: read-out: Inhibition, route subcutaneous; method in brief: as §1
Rattus norvegicus [14] = assay: Antinociceptive activity in Sprague-Dawley rat at 5.40 mg/kg, sc assessed as increase in latency time after 1 hr by hot plate method; type: functional; conditions: dose 5.4 mg/kg; route subcutaneous; method in brief: as §2
Rattus norvegicus [15] = assay: Antinociceptive activity in Sprague-Dawley rat at 5.40 mg/kg, sc assessed as increase in latency time after 2 hrs by hot plate method; type: functional; conditions: dose 5.4 mg/kg; route subcutaneous; method in brief: as §2
Rattus norvegicus [16] = assay: Antinociceptive activity in Sprague-Dawley rat assessed as inhibition of number of indomethacin-induced gastric lesions at 5.40 mg/kg, sc; type: functional; conditions: Stomach, route subcutaneous; method in brief: as §3
Rattus norvegicus [17] = assay: […] in Sprague-Dawley rat assessed as inhibition of indomethacin-induced gastric lesions severity at 5.40 mg/kg, sc; type: functional; conditions: Stomach, route subcutaneous; method in brief: as §3
Mus musculus [18] = assay: Antinociceptive activity in Swiss Albino mouse assessed as inhibition of acetic acid-induced writhes per 30 min at 5.40 mg/kg, sc; conditions: 0.5 h
Rattus norvegicus [19] = assay: Inhibition of carrageenan-induced paw oedema in Sprague-Dawley rat at 5.16 mg/kg, sc after 2 hrs; type: functional; conditions: route subcutaneous; method in brief: as §1
Rattus norvegicus [20] = assay: Inhibition of carrageenan-induced paw oedema in Sprague-Dawley rat at 5.16 mg/kg, sc after 3 hrs; type: functional; conditions: read-out: Inhibition, route subcutaneous; method in brief: as §1
Rattus norvegicus [21] = assay: Inhibition of carrageenan-induced paw oedema in Sprague-Dawley rat at 5.16 mg/kg, sc after 4 hrs; type: functional; conditions: route subcutaneous; method in brief: as §1
Rattus norvegicus [22] = assay: Inhibition of carrageenan-induced paw oedema in Sprague-Dawley rat at 5.16 mg/kg, sc after 1 hr; type: functional; conditions: read-out: Inhibition, route subcutaneous; method in brief: as §1
Rattus norvegicus [23] = assay: Antinociceptive activity in Sprague-Dawley rat at 5.16 mg/kg, sc assessed as increase in latency time after 1 hr by hot plate method; type: functional; conditions: route subcutaneous; method in brief: as §2
Rattus norvegicus [24] = assay: Antinociceptive activity in Sprague-Dawley rat at 5.16 mg/kg, sc assessed as increase in latency time after 2 hrs by hot plate method; type: functional; conditions: route subcutaneous; method in brief: as §2
Rattus norvegicus [25] = assay: Antinociceptive activity in Sprague-Dawley rat assessed as inhibition of number of indomethacin-induced gastric lesions at 5.16 mg/kg, sc; type: functional; conditions: Stomach, route subcutaneous; method in brief: as §3
Rattus norvegicus [26] = assay: […] in Sprague-Dawley rat assessed as inhibition of indomethacin-induced gastric lesions severity at 5.16 mg/kg, sc; type: functional; conditions: Stomach, route subcutaneous; method in brief: as §3
Mus musculus [27] = assay: Antinociceptive activity in Swiss Albino mouse assessed as inhibition of acetic acid-induced writhes per 30 min at 5.16 mg/kg, sc; conditions: 0.5 h, read-out: Inhibition

For `COc1ccc2c(c1)c(CCNC(C)=O)c1n2CC(c2ccccc2)=C(C#N)C1=N`, the inhibition in vivo at 6.88 mg/kg (Rattus norvegicus [1]) was 52.2%, the inhibition in vivo at 6.88 mg/kg (Rattus norvegicus [2]) was 55.2% and the inhibition in vivo at 6.88 mg/kg (Rattus norvegicus [3]) was 48%. The inhibition in vivo at 6.88 mg/kg (Rattus norvegicus [4]) was 36.3%, the Activity (Rattus norvegicus [5]) was 31.7% and the Activity (Rattus norvegicus [6]) was 56.2%. The inhibition in vivo at 6.88 mg/kg (Rattus norvegicus [7]) was 30.2%, the inhibition in vivo at 6.88 mg/kg (Rattus norvegicus [8]) was 53.6% and the inhibition in vivo at 6.88 mg/kg (Mus musculus [9]) was 40.7%.
`COc1ccc2c(c1)c(CCNC(C)=O)c1n2C(=N)C=C1NN` gave an inhibition in vivo at 5.4 mg/kg (Rattus norvegicus [10]) of 54.8%, an inhibition in vivo at 5.4 mg/kg (Rattus norvegicus [11]) of 52.6% and an inhibition in vivo at 5.4 mg/kg (Rattus norvegicus [12]) of 44.2%. The inhibition in vivo at 5.4 mg/kg (Rattus norvegicus [13]) was 36.8%, the Activity (Rattus norvegicus [14]) was 43.7% and the Activity (Rattus norvegicus [15]) was 243.7%. For the same compound, the inhibition in vivo at 5.4 mg/kg (Rattus norvegicus [16]) was 53.9%, the inhibition in vivo at 5.4 mg/kg (Rattus norvegicus [17]) was 57.7% and the inhibition in vivo at 5.4 mg/kg (Mus musculus [18]) was -81.1%.
`COc1ccc2c(c1)c(CCNC(C)=O)c1n2C(=O)CC1=O` gave an inhibition in vivo at 5.16 mg/kg (Rattus norvegicus [19]) of -35.7%, an inhibition in vivo at 5.16 mg/kg (Rattus norvegicus [20]) of 30% and an inhibition in vivo at 5.16 mg/kg (Rattus norvegicus [21]) of -27.1%. It also gave an inhibition in vivo at 5.16 mg/kg (Rattus norvegicus [22]) of 42.9%, an Activity (Rattus norvegicus [23]) of 103.6% and an Activity (Rattus norvegicus [24]) of 132.3%. It also gave an inhibition in vivo at 5.16 mg/kg (Rattus norvegicus [25]) of 43.5%, an inhibition in vivo at 5.16 mg/kg (Rattus norvegicus [26]) of 54.8% and an inhibition in vivo at 5.16 mg/kg (Mus musculus [27]) of 24.4%.
